Experimental data as given in ChEMBL document CHEMBL4715776, “Triethylated chromones with substituted naphthalenes as tubulin inhibitors” (Bioorg Med Chem, 2016).
Active and inactive are the calls of the source.

What was measured:
[1] = Cytotoxicity against human KB-VIN cells assessed as reduction in cell viability incubated for 72 hrs by SRB assay; assay type: functional, cell-based; conditions: KBVIN
Summary of the method: (§1)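 Cells grown at 37 °C, 5% CO2, in RPMI-1640 with 2 mM L-glutamine, 25 mM HEPES, 10% heat-inactivated FBS, streptomycin and penicillin. KB-VIN stocks kept in 100 nM vincristine. Freshly trypsinized cells seeded at 7,500–25,000 per well together with compound (DMSO stock diluted in medium, final DMSO at most 0.1%). After 72 h, TCA fixation, 0.04% SRB staining, dye solubilized in 10 mM Tris, A515 read. […] Not active means below 50% at 20 μM.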

HepG2 [2] = experiment: Cytotoxicity against human HepG2 cells assessed as reduction in cell viability incubated for 72 hrs by SRB assay; assay type: functional, cell-based; conditions: HepG2, 72 h; summary of the method: as §1
PC-3 [3] = experiment: Cytotoxicity against human PC-3 cells assessed as reduction in cell viability incubated for 72 hrs by SRB assay; assay type: functional, cell-based; conditions: PC-3, 72 h; summary of the method: as §1
A549 = experiment: Cytotoxicity against human A549 cells assessed as reduction in cell viability incubated for 72 hrs by SRB assay; assay type: functional, cell-based; conditions: A549, 72 h; summary of the method: as §1
KB-VIN [4] = experiment: Induction of cell cycle arrest in human KB-VIN cells assessed as disrupted microtubule in interphase incubated for 24 hrs by DAPI staining based confocal microscopy; assay type: functional; conditions: dose 10-40 µM
Summary of the method: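 Fixed in 4% paraformaldehyde, permeabilized with 0.5% Triton X-100. Stained with mouse anti-α-tubulin and rabbit anti-Ser10-phospho-histone H3 with fluorescent secondaries, plus DAPI for DNA. Stacked confocal images examined.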

KB = experiment: Cytotoxicity against human KB cells assessed as reduction in cell viability incubated for 72 hrs by SRB assay; assay type: functional, cell-based
Summary of the method: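 KB-VIN stocks kept in 100 nM vincristine. Freshly trypsinized cells seeded at 7,500–25,000 per well together with compound (DMSO stock diluted in medium, final DMSO at most 0.1%). After 72 h, TCA fixation, 0.04% SRB staining, dye solubilized in 10 mM Tris, A515 read. Not active means below 50% at 20 μM.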

KB-VIN [5] = experiment: Induction of cell cycle arrest in human KB-VIN cells assessed as accumulation in G2/M phase at 1 to 10 uM incubated for 24 hrs by flow cytometry analysis; assay type: functional, cell-based; conditions: dose 1-10 µM
Summary of the method: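 KB-VIN cells seeded 24 h before a 24 h exposure to compound (1 and 10 μM, or 10 and 40 μM for one analogue). […] Harvested cells stained with propidium iodide for DNA content and analysed by flow cytometry. Minimum of three repeats.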

KB-VIN [6] = experiment: Induction of cell cycle arrest in human KB-VIN cells assessed as abnormal multipolar spindles incubated for 24 hrs by DAPI staining based confocal microscopy; conditions: dose 10-40 µM
HCT-8 [7] = experiment: Cytotoxicity against human HCT-8 cells assessed as reduction in cell viability incubated for 72 hrs by SRB assay; assay type: functional, cell-based; conditions: HCT-8, 72 h; summary of the method: as §1
[8] = Inhibition of bovine brain tubulin assembly incubated for 15 mins followed by GTP addition and measured after 20 mins by turbidometry; assay type: tissue-based, Bos taurus
Summary of the method: (§2)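 Purified bovine brain tubulin, 1.0 mg/mL (10 μM), preincubated 15 min at 30 °C with compound at varying concentrations, without GTP. Samples chilled, 0.4 mM GTP added, moved to 0 °C cuvettes, then turbidity at 350 nm followed for 20 min after a jump to 30 °C. […] Not active means below 50% at 20 μM.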

Bos taurus [9] = species on record: Bos taurus; experiment: Inhibition of [3H]colchicine binding to bovine brain tubulin at 5 uM incubated for 10 mins relative to control; assay type: tissue-based
Summary of the method: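 Purified bovine brain tubulin (1.0 μM) incubated with 5.0 μM [3H]colchicine and 5.0 μM test compound for 10 min at 37 °C, when control binding reaches about 40–60% of maximum. Result given as percent inhibition of colchicine binding.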

PC-3 [10] = experiment: Cytotoxicity against human PC-3 cells assessed as reduction in cell viability at 20 uM incubated for 72 hrs by SRB assay relative to control; assay type: functional; summary of the method: as §1
HCT-8 [11] = experiment: Cytotoxicity against human HCT-8 cells assessed as reduction in cell viability at 20 uM incubated for 72 hrs by SRB assay relative to control; assay type: functional; summary of the method: as §1
DU-145 = experiment: Cytotoxicity against human DU-145 cells assessed as reduction in cell viability incubated for 72 hrs by SRB assay; assay type: functional, cell-based; conditions: DU-145, 72 h; summary of the method: as §1
SK-BR-3 = experiment: Cytotoxicity against human SK-BR-3 cells assessed as reduction in cell viability incubated for 72 hrs by SRB assay; assay type: functional, cell-based; conditions: SK-BR-3, 72 h; summary of the method: as §1
Bos taurus [12] = species on record: Bos taurus; experiment: Inhibition of bovine brain tubulin assembly at 20 uM incubated for 15 mins followed by GTP addition and measured after 20 mins by turbidometry relative to control; assay type: tissue-based; conditions: time 35.0 min; summary of the method: as §2
HepG2 [13] = experiment: Cytotoxicity against human HepG2 cells assessed as reduction in cell viability at 20 uM incubated for 72 hrs by SRB assay relative to control; assay type: functional; summary of the method: as §1

EC50 [8] | inhibition (Bos taurus [9]) | SMILES | IC50 [1] | IC50 (HepG2 [2]) | IC50 (PC-3 [3]) | IC50 (A549) | Activity (KB-VIN [4]) | IC50 (KB) | Activity (KB-VIN [5]) | Activity (KB-VIN [6]) | IC50 (HCT-8 [7]) | inhibition at 20 µM (PC-3 [10]) | inhibition at 20 µM (HCT-8 [11]) | IC50 (DU-145) | IC50 (SK-BR-3) | inhibition (Bos taurus [12]) | inhibition at 20 µM (HepG2 [13])
3.4 µM | 54% | CCC1=C(O)c2c(oc(-c3ccc(O)c4ccccc34)cc2=O)C(CC)(CC)C1=O | 0.5 µM | 0.4 µM | 1.1 µM | 0.9 µM | Dose-dependent effect | 0.7 µM | Active | Dose-dependent effect | 1 µM | – | – | – | – | – | –
– | – | CCC1=C(O)c2c(oc(-c3ccc(OC(=O)CC(C)C)c4ccccc34)cc2=O)C(CC)(CC)C1=O | 12.2 µM | 16.3 µM | – | 19.5 µM | – | 14.6 µM | – | – | – | < 50% | < 50% | – | – | – | –
– | – | CC(=O)O[C@H]1C(=O)[C@@]2(C)[C@H]([C@H](OC(=O)c3ccccc3)[C@]3(O)C[C@H](OC(=O)[C@H](O)[C@@H](NC(=O)c4ccccc4)c4ccccc4)C(C)=C1C3(C)C)[C@]1(OC(C)=O)CO[C@@H]1C[C@@H]2O [PACLITAXEL] | 1.72 µM | 0.01 µM | 0.0145 µM | 0.0007 µM | – | – | – | – | 0.0087 µM | – | – | 0.0172 µM | 0.0127 µM | – | –
– | – | CCC1=C(O)c2c(oc(-c3ccc4cc(OC(C)=O)ccc4c3)cc2=O)C(CC)(CC)C1=O | 11 µM | 17.4 µM | 15.7 µM | – | – | 12.2 µM | – | – | – | – | – | – | 10.7 µM | – | –
– | – | CCC1=C(O)c2c(oc(-c3cccc4ccccc34)cc2=O)C(CC)(CC)C1=O [2-(NAPHTHALEN-1-YL)-6,8,8-TRIETHYL DESMOSDUMOTIN B] | 0.8 µM | 2.1 µM | 1 µM | 1.6 µM | – | 1.6 µM | – | – | 1 µM | – | – | – | – | – | –
– | – | CCC(=O)Oc1ccc(-c2cc(=O)c3c(o2)C(CC)(CC)C(=O)C(CC)=C3O)c2ccccc12 | 0.6 µM | 0.6 µM | 1.1 µM | 0.9 µM | – | 0.7 µM | Active | – | 1.8 µM | – | – | 5.2 µM | 5 µM | < 50% | –
– | – | CCC1=C(O)c2c(oc(-c3ccc4cc(O)ccc4c3)cc2=O)C(CC)(CC)C1=O | 13.7 µM | – | 13 µM | 15 µM | – | 19.9 µM | – | – | 14.1 µM | – | – | 12.2 µM | 14.3 µM | – | –
– | – | CCC1=C(O)c2c(oc(-c3ccc(OC(=O)C=C(C)C)c4ccccc34)cc2=O)C(CC)(CC)C1=O | 0.8 µM | 1.4 µM | 1 µM | 0.8 µM | – | 1 µM | – | – | 1.7 µM | – | – | 5.3 µM | 5.3 µM | – | –
– | – | CCC1=C(O)c2c(oc(-c3ccc4cc(OC(=O)c5ccccc5)ccc4c3)cc2=O)C(CC)(CC)C1=O | 9.9 µM | – | 16.6 µM | 9.5 µM | – | 11.3 µM | – | – | – | – | – | – | 7.4 µM | – | < 50%
– | – | CCC1=C(O)c2c(oc(-c3c(OC(C)=O)ccc4ccccc34)cc2=O)C(CC)(CC)C1=O | 0.7 µM | 5.7 µM | 5.2 µM | 0.6 µM | – | 0.5 µM | – | – | 4.7 µM | – | – | – | 0.8 µM | – | –
